We go through 12 compounds from ChEMBL document CHEMBL1287756, “Design and synthesis of an androgen receptor pure antagonist (CH5137291) for the treatment of castration-resistant prostate cancer” (Bioorg Med Chem, 2010).

Usually inhibition stands for the change of the read-out against control, counted positive when it falls. By ED50 is commonly meant the midpoint of the dose-response relation. The term IC50 denotes the concentration at which inhibition is half-maximal.

The test system of series [1] is Mus musculus. In words: Inhibition of prostate specific antigen production in human bicalutamide-resistant LNCAP cells xenografted SCID mouse at 10 mg/kg, po qd for seven cycles of 5 days on and 2 days off measured on day 17. The class given is functional, organism-based. Further details: dose 10 mg/kg. The essentials:
(§1)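 LNCaP-BC2 cells (2 × 10^6) inoculated subcutaneously into castrated 6-week-old male SCID mice. Randomised at tumour size 90–400 mm3, n = 5 per group. Oral dosing once daily in 5% gum arabic at 10 mL/kg, seven cycles of 5 days on and 2 days off. Tumour size and plasma PSA measured after 17 days. PSA expressed as day 17 level relative to day 0 level.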
On the technique in general: In xenograft studies the graft and the host belong to different species.

The test system of series [2] is LNCaP. Briefly: Antitumor activity against human bicalutamide-resistant LNCAP cells xenografted in SCID mouse assessed as inhibition of tumor growth at 100 mg/kg, po qd for seven cycles of 5 days on, 2 days off. The class given is functional, organism-based. More on the design: dose 100 mg/kg. The essentials:
as §1

The test system of series [3] is LNCaP. Briefly: Antitumor activity against human bicalutamide-resistant LNCAP cells xenografted in SCID mouse assessed as inhibition of tumor growth at 10 mg/kg, po qd for seven cycles of 5 days on, 2 days off. Further details: dose 10 mg/kg. Format: functional, organism-based. The essentials: as §1
The species named for series [4] is Mus musculus. Briefly: Antiandrogenic activity in castrated mouse assessed as reduction in wet weight gain of seminal vesicle. Format: functional. The essentials:
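Castrated mice, n = 4 or 5 per group; antiandrogenic activity read as change in seminal vesicle wet weight.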

The nature of series [5]: Metabolic stability in human liver microsomes assessed as compound remaining after 15 mins by LC-MS/MS analysis. The class given is ADME, Microsome. Conditions: read-out: Stability. The essentials: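 Human liver microsomes in phosphate buffer (pH 7.4) with NADPH added. Percent of parent compound remaining measured after 15 min.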
On the technique in general: Microsomes from liver hold many membrane-bound enzymes, among them those of drug oxidation.

Another series concerns the target hERG (KCNH2) (Homo sapiens, UniProt Q12809). Briefly: Inhibition of human ERG at 10 uM by whole cell patch-clamp technique. The essentials: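 hERG current recorded by whole-cell patch clamp; one experiment run in duplicate.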
Series [6] deals with Mus musculus. Briefly: Inhibition of prostate specific antigen production in human bicalutamide-resistant LNCAP cells xenografted SCID mouse at 100 mg/kg, po qd for seven cycles of 5 days on and 2 days off measured on day 17. The class given is functional, organism-based. Further details: dose 100 mg/kg. The essentials:
as §1

The nature of series [7]: Metabolic stability in rat liver microsomes assessed as compound remaining after 30 mins by LC-MS/MS analysis. Format: ADME, Microsome. Conditions: read-out: Stability.
Series [8] can be described thus: Metabolic stability in monkey liver microsomes assessed as compound remaining after 30 mins by LC-MS/MS analysis. Format: ADME, Macaca mulatta, Microsome. The conditions noted are these: rhesus monkey, read-out: Stability.
For series [9], the target named is T1, Androgen receptor (Homo sapiens) (UniProt P10275).
T1 sequence (whole entry): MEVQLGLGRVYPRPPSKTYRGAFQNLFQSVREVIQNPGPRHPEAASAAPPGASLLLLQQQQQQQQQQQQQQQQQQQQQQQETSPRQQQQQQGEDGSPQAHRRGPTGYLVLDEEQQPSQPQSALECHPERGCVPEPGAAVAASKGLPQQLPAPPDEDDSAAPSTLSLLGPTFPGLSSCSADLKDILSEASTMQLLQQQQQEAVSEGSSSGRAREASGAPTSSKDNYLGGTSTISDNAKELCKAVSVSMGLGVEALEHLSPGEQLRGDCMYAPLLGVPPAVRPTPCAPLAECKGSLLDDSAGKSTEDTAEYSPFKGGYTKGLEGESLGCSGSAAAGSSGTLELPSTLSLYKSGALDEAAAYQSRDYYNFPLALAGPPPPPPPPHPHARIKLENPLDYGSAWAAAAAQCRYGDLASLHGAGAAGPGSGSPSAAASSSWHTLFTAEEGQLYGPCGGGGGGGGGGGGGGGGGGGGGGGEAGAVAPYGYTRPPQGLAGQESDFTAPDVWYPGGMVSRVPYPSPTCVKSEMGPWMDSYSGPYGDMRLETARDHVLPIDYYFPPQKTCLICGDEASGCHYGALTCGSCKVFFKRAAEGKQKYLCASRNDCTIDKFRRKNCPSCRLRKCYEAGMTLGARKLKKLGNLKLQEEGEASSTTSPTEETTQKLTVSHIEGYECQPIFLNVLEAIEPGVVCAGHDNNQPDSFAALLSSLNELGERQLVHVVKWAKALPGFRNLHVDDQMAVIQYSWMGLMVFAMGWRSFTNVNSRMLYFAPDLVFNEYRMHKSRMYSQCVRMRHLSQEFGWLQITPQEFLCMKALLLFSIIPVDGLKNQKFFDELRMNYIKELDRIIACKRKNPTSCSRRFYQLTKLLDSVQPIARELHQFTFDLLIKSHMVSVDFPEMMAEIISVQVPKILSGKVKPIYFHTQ
Conditions: HeLa.

Series [10] is described as follows: Metabolic stability in human liver microsomes assessed as compound remaining after 30 mins by LC-MS/MS analysis. The conditions noted are these: read-out: Stability. The class given is ADME, Microsome.
Series [11] in a line: Metabolic stability in mouse liver microsomes assessed as compound remaining after 30 mins by LC-MS/MS analysis. The class given is ADME, Microsome. The conditions noted are these: read-out: Stability.
Series [12] in a line: Metabolic stability in dog liver microsomes assessed as compound remaining after 30 mins by LC-MS/MS analysis. The class given is ADME, Canis lupus familiaris, Microsome. Conditions: read-out: Stability.
A further series deals with T2, Androgen receptor (Homo sapiens, UniProt P10275).
T2 sequence (P10275 whole entry): T1 sequence (whole entry)
Briefly: Antagonist activity at human AR expressed in human HeLa cells co-transfected with MMTV-Luc-Hyg after 48 hrs by transient-luciferase reporter gene assay. The class given is functional, cell-based. For orientation: Reporter assays use an easily measured gene product as a stand-in for the process of interest.

A short description of series [13]: Membrane permeability by PAMPA assay. The conditions noted are these: read-out: permeability. Format: ADME.
A further series concerns Canis familiaris. In words: Cardiotoxicity in anesthetized dog assessed as QT prolongation by electrocardiographic analysis. The conditions noted are these: in vivo. The class given is toxicity, organism-based, Canis lupus familiaris.

Calls of active or inactive are those of the source. No cut-off for these calls is given here. A value given as a limit tells only on which side of the number the result lay.

Sequence of hERG (KCNH2) (Q12809 whole entry): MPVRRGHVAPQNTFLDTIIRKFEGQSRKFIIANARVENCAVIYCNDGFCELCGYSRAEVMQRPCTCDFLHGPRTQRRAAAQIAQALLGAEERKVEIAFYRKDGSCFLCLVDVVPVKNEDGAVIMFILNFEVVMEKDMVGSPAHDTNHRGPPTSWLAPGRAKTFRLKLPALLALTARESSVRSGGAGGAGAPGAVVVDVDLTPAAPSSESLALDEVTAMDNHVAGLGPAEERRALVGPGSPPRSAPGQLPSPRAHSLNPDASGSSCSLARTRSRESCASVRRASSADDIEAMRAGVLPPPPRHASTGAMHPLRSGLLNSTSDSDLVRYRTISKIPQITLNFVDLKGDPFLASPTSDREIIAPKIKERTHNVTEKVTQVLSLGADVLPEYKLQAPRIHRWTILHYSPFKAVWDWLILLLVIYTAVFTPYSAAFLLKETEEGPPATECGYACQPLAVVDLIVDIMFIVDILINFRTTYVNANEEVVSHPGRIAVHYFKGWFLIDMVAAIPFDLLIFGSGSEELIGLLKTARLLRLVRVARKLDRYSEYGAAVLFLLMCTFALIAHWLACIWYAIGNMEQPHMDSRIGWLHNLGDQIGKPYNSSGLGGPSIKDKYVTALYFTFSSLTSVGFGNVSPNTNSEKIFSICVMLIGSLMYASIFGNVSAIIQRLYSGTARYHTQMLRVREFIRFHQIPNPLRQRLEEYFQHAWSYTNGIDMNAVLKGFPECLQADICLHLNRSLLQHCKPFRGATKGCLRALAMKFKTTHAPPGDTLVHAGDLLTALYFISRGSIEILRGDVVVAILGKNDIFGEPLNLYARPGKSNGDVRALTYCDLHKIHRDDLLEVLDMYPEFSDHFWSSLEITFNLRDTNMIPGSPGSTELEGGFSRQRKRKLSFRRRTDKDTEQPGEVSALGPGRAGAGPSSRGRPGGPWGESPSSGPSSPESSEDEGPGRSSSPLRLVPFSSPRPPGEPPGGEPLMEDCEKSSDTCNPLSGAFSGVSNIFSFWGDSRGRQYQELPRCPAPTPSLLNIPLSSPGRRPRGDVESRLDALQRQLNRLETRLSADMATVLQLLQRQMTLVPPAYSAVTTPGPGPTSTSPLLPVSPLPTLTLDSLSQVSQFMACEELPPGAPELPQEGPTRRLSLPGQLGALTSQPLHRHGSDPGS

As for `CC(O)(CS(=O)(=O)c1ccc(F)cc1)C(=O)Nc1ccc(C#N)c(C(F)(F)F)c1` (configuration not stated) [BICALUTAMIDE], the inhibition entry with Mus musculus [1], in the series on LNCaP [2], with LNCaP [3] and in the series on Mus musculus [6] was “inactive” throughout. In the series listed under Mus musculus [4], the ED50 turned out to be 3 mg/kg. Also, the remaining at 0.25 h in series [5] came out at 99%. The compound also returned an inhibition at 10 µM against hERG (KCNH2) of 7.4%.
For the compound `CC1(C)NC(=S)N(c2ccc(C#N)c(Cl)c2)C1=O`, the remaining at 0.5 h in series [7] is 0.075%; in series [8], 0.027%; in [10], 0.022%; in series [11] it was 0.038%; in series [12] it was less than 0.001%. Also, the EC5 in series [9] was 0.0002 µM.
Regarding `CC1(C)C(=O)N(c2ccc(C#N)c(C(F)(F)F)c2)C(=S)N1c1cncc(S(N)(=O)=O)c1`, the ED50 in the series listed under Mus musculus [4] (Mus musculus, read-out: ED50) turned out to be 6 mg/kg. For the same compound, the remaining at 0.25 h in series [5] worked out at 95%. In addition, in series [9], the EC5 is more than 10 µM. Also, the inhibition at 10 µM against hERG (KCNH2) is 33%. In addition, the IC50 on Androgen receptor was 1 µM. For the same compound, the Papp in [13] stood at 14 ×10⁻⁶ cm/s.
Take `CC1(C)C(=O)N(c2ccc(C#N)c(Cl)c2)C(=S)N1c1cccc(S(N)(=O)=O)c1`: the ED50 in the series filed under Mus musculus [4] (Mus musculus, read-out: ED50) is 84 mg/kg. Moreover, the remaining at 0.25 h in series [5] came out at 100%. In [9], this compound gave an EC5 of more than 10 µM. On hERG (KCNH2), this compound yielded an inhibition at 10 µM of 58%. The Papp in series [13] came to 1.6 ×10⁻⁶ cm/s.
In the case of `CC1(C)C(=O)N(c2ccc(C#N)c(C(F)(F)F)c2)C(=S)N1c1cccc(S(N)(=O)=O)n1`, the inhibition entry in the series on Mus musculus [1], in the series on LNCaP [2], in the series with LNCaP [3] and in the series with Mus musculus [6] was “Active” each time. Also, the 50% effective dose (ED50) in the series filed under Mus musculus [4] (Mus musculus, read-out: ED50) stood at 7 mg/kg. For the same compound, in series [5], the remaining at 0.25 h was 94%. The compound further had an EC5 in [9] of more than 10 µM. This compound showed an inhibition at 10 µM against hERG (KCNH2) of 10%. In addition, the Activity result in the series on Canis familiaris was “Non-toxic”. For the same compound, the IC50 on Androgen receptor was found to be 0.7 µM. For the same compound, in series [13], the Papp amounted to 14 ×10⁻⁶ cm/s.
As for `CC1(C)C(=O)N(c2ccc(C#N)c(Cl)c2)C(=S)N1CCCS(N)(=O)=O`, the ED50 in the series filed under Mus musculus [4] (Mus musculus, read-out: ED50) worked out at 10 mg/kg. For the same compound, in [5], the remaining at 0.25 h is 100%. This compound registered an EC5 in [9] of more than 10 µM. Also, the inhibition at 10 µM at hERG (KCNH2) worked out at 17%. The Papp in series [13] turned out to be 25 ×10⁻⁶ cm/s.
Turning to `CC1(C)C(=O)N(c2ccc(C#N)c(C(F)(F)F)c2)C(=S)N1c1ccnc(S(N)(=O)=O)c1`, the remaining at 0.25 h in [5] is 97%. Besides, in series [9], the EC5 is more than 10 µM. In addition, 10 µM produced 0% inhibition against hERG (KCNH2). The compound also came in with an IC50 on Androgen receptor of 1 µM. Also, the Papp in series [13] worked out at 12 ×10⁻⁶ cm/s.
On to `CC1(C)NC(=S)N(c2ccc(C#N)c(C(F)(F)F)c2)C1=O`, for which the remaining at 0.5 h in [7], in series [8], in series [10], in series [11] and in series [12] was less than 0.001% each time. Further, the EC5 in series [9] amounted to 0.001 µM.
On to `CC1(C)C(=O)N(c2ccc(C#N)c(C(F)(F)F)c2)C(=S)N1c1ccccc1`, for which the remaining at 0.25 h in series [5] is 80%. Further, the EC5 in series [9] stood at 3 µM. This compound also showed a concentration for half-maximal inhibition (IC50) at Androgen receptor of 0.2 µM. For the same compound, the Papp in series [13] was 0.69 ×10⁻⁶ cm/s.
Take `CC1(C)C(=O)N(c2ccc(C#N)c(Cl)c2)C(=S)N1c1cncc(S(N)(=O)=O)c1`: the remaining at 0.25 h in series [5] stood at 95%. This compound also yielded an EC5 in series [9] of more than 10 µM. Further, the inhibition at 10 µM on hERG (KCNH2) stood at 52%. Also, the concentration for half-maximal inhibition (IC50) at Androgen receptor amounted to 2 µM. Besides, the Papp in series [13] came out at 13 ×10⁻⁶ cm/s.
For the compound `CC1(C)C(=O)N(c2ccc(C#N)c(Cl)c2)C(=S)N1c1cccc(S(N)(=O)=O)n1`, the ED50 in the series filed under Mus musculus [4] (Mus musculus, read-out: ED50) turned out to be 6 mg/kg. Further, the remaining at 0.25 h in [5] was determined as 100%. In addition, the EC5 in series [9] was more than 10 µM. At hERG (KCNH2), the inhibition at 10 µM stood at 26%. Moreover, half-maximal inhibition against Androgen receptor (IC50) required 0.6 µM. The Papp in series [13] worked out at 1.3 ×10⁻⁶ cm/s.
On to `CC1(C)C(=O)N(c2ccc(C#N)c(C(F)(F)F)c2)C(=S)N1c1cccc(S(N)(=O)=O)c1`, for which the ED50 in the series filed under Mus musculus [4] (Mus musculus, read-out: ED50) stood at 63 mg/kg. The remaining at 0.25 h in series [5] is 100%. The same compound gave an EC5 in [9] of more than 10 µM. Besides, at 10 µM the inhibition at hERG (KCNH2) was 41%. Moreover, the IC50 on Androgen receptor came to 0.3 µM. In addition, the Papp in series [13] was determined as 8.1 ×10⁻⁶ cm/s.
